Laboratory results published in ChEMBL document CHEMBL1138318, “Synthesis and evaluation of the antiproliferative activities of derivatives of carboxyalkyl isoflavones linked to N-t-Boc-hexylenediamine” (J Med Chem, 2007).

Legend:
A2780 [1] = assay: Inhibition of DNA synthesis in human A2780 cells assessed as ratio of treated to untreated control at 3 uM after 48 hrs by [3H]thymidine incorporation assay; assay type: functional
How it was run: (§1)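 Single-concentration screen by [3H]-thymidine incorporation into DNA. Test compounds were used at 0.3 µM in C4–2B cells and at 3 µM in 320DM, MLS, A2780, H295R and VSMC cells. Estradiol 17β was used at 30 nM throughout. Values are experimental/control DNA-synthesis ratios, given as means ± SD of 8–16 incubates from 2–4 experiments.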

[2] = Inhibition of DNA synthesis in human 320DM cells assessed as ratio of treated to untreated control at 3 uM after 48 hrs by [3H]thymidine incorporation assay; assay type: functional; how it was run: as §1
[3] = Inhibition of DNA synthesis in human MLS cells assessed as ratio of treated to untreated control at 3 uM after 48 hrs by [3H]thymidine incorporation assay; assay type: functional; how it was run: as §1
[4] = Inhibition of DNA synthesis in human H295R cells assessed as ratio of treated to untreated control at 3 uM after 48 hrs by [3H]thymidine incorporation assay; assay type: functional; how it was run: as §1
LNCaP C4-2B [5] = assay: Inhibition of DNA synthesis in human C4-2B cells assessed as ratio of treated to untreated control at 0.3 uM after 48 hrs by [3H]thymidine incorporation assay; assay type: functional; how it was run: as §1
[6] = Inhibition of DNA synthesis in human VSMC cells assessed as ratio of treated to untreated control at 3 uM after 48 hrs by [3H]thymidine incorporation assay
[7] = Inhibition of DNA synthesis in human H295R cells assessed as ratio of treated to untreated control at 30 nM after 48 hrs by [3H]thymidine incorporation assay; assay type: functional; how it was run: as §1
LNCaP C4-2B [8] = assay: Inhibition of DNA synthesis in human C4-2B cells assessed as ratio of treated to untreated control at 30 nM after 48 hrs by [3H]thymidine incorporation assay; assay type: functional; how it was run: as §1
[9] = Inhibition of DNA synthesis in human VSMC cells assessed as ratio of treated to untreated control at 30 nM after 48 hrs by [3H]thymidine incorporation assay; assay type: cell-based; settings: 0.03 µM; how it was run: as §1
[10] = Stimulation of DNA synthesis in human MLS cells assessed as ratio of treated to untreated control at 300 nM after 48 hrs by [3H]thymidine incorporation assay; assay type: functional
How it was run: (§2)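 Estradiol-driven proliferation in MLS and 320DM cells, measured by [3H]-thymidine incorporation. Cells were exposed to estradiol at 30 or 300 nM, alone or with compound (0.3 µM) or ICI 182780 (1.1 µM). Values are E/C ratios versus untreated control, given as means ± SD of 8–16 incubates from 2–4 experiments.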

[11] = Inhibition of DNA synthesis in human 320DM cells assessed as ratio of treated to untreated control at 30 nM after 48 hrs by [3H]thymidine incorporation assay; assay type: functional; how it was run: as §1
[12] = Inhibition of DNA synthesis in human MLS cells assessed as ratio of treated to untreated control at 30 nM after 48 hrs by [3H]thymidine incorporation assay; assay type: functional; how it was run: as §1
A2780 [13] = assay: Inhibition of DNA synthesis in human A2780 cells assessed as ratio of treated to untreated control at 30 nM after 48 hrs by [3H]thymidine incorporation assay; assay type: functional; how it was run: as §1
[14] = Stimulation of DNA synthesis in human 320DM cells assessed as ratio of treated to untreated control at 300 nM after 48 hrs by [3H]thymidine incorporation assay; assay type: functional; how it was run: as §2
[15] = Inhibition of DNA synthesis in human MLS cells assessed as ratio of treated to untreated control at 1.1 uM after 48 hrs by [3H]thymidine incorporation assay; assay type: functional
How it was run: (§3)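 [3H]-thymidine incorporation into DNA in human MLS ovarian or 320DM colon cancer cells; antagonist tested at 1.1 µM alone or with estradiol at 30 nM or 300 nM. Reported as ratio of experimental to control (E/C) DNA synthesis, means ± SD of 8–16 incubates from 2–4 experiments; significance flagged at p < 0.05 and p < 0.01.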

[16] = Inhibition of DNA synthesis in human 320DM cells assessed as ratio of treated to untreated control at 1.1 uM after 48 hrs by [3H]thymidine incorporation assay; assay type: functional; how it was run: as §3
[17] = Inhibition of 30 nM estradiol induced stimulation of DNA synthesis in human MLS cells assessed as ratio of treated to untreated control at 1.1 uM after 48 hrs by [3H]thymidine incorporation assay; assay type: functional; how it was run: as §3
[18] = Inhibition of 30 nM estradiol induced stimulation of DNA synthesis in human 320DM cells assessed as ratio of treated to untreated control at 1.1 uM after 48 hrs by [3H]thymidine incorporation assay; assay type: functional; how it was run: as §3
[19] = Inhibition of 300 nM estradiol induced stimulation of DNA synthesis in human MLS cells assessed as ratio of treated to untreated control at 1.1 uM after 48 hrs by [3H]thymidine incorporation assay; assay type: functional; how it was run: as §3
[20] = Inhibition of 300 nM estradiol induced stimulation of DNA synthesis in human 320DM cells assessed as ratio of treated to untreated control at 1.1 uM after 48 hrs by [3H]thymidine incorporation assay; assay type: functional; how it was run: as §3

## COc1ccc(-c2c(CCCC(=O)NCCCCCCNC(=O)OC(C)(C)C)oc3cc(O)cc(O)c3c2=O)cc1
A2780 [1]
  Ratio: 0.64
[2]
  Ratio: 0.22
[3]
  Ratio: 0.05
[4]
  Ratio: 0.55
LNCaP C4-2B [5]
  Ratio: 0.41
[6]
  Ratio: 0.74

## C[C@]12CC[C@@H]3c4ccc(O)cc4CC[C@H]3[C@@H]1CC[C@@H]2O [ESTRADIOL]
[7]
  Ratio: 2.1
LNCaP C4-2B [8]
  Ratio: 2.1
[9]
  Ratio: 0.55
[10]
  Ratio: 1.7
[11]
  Ratio: 2.06
[12]
  Ratio: 2.35
A2780 [13]
  Ratio: 1.42
[14]
  Ratio: 1.87

## C[C@]12CC[C@@H]3c4ccc(O)cc4C[C@@H](CCCCCCCCC[S+]([O-])CCCC(F)(F)C(F)(F)F)[C@H]3[C@@H]1CC[C@@H]2O (stereo not given in full) [FULVESTRANT]
[15]
  Ratio: 0.52
[16]
  Ratio: 0.63
[17]
  Ratio: 0.53
[18]
  Ratio: 0.63
[19]
  Ratio: 0.95
[20]
  Ratio: 0.92

## CC(C)(C)OC(=O)NCCCCCCNC(=O)CCCc1oc2cc(O)cc(O)c2c(=O)c1-c1ccc(O)cc1
A2780 [1]
  Ratio: 1.12
[2]
  Ratio: 0.2
[4]
  Ratio: 0.6
LNCaP C4-2B [5]
  Ratio: 0.75
[6]
  Ratio: 0.78
